Source: ChEMBL document CHEMBL4689842, “EUbOPEN Chemogenomics Library wave 1” (2021)
“And” between values parts separate entries of the source, which are not always exact repeats. Equal entries are not always repeated.

Key:
Type in all cases: toxicity, cell-based
HEK-293T [1] = assay: Incucyte cell viability with HEK293T; details: human, 10 µM, compound concentration 10 uM; also: filed as whole numbers so only -1 and 0 and 1 occur
Fibroblast [2] = assay: Incucyte cell viability with human fibroblast; details: 10 µM, compound concentration 10 uM; also: filed as whole numbers so only -1 and 0 and 1 occur
U2OS [3] = assay: Multiplex assay against U2OS; details: human, 10 µM, compound concentration 10 uM
Outline: (§1)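 Cells stained live at seeding with Hoechst33342, BioTracker Green Microtubule Cytoskeleton Dye, MitoTracker Red and Annexin V Alexa Fluor 680 were imaged on a CQ1 microscope at 37°C and 5% CO2 after compound addition. Their classification by CellPathfinder machine-learning gating ran from Hoechst high-intensity objects versus normal cells, to healthy, pyknosed or fragmented nuclei among normal cells, to mitotic or apoptotic among pyknosed cells. Tubulin, mitochondrial-mass and membrane-permeability phenotypes are per cents of healthy-nucleus cells.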

Fibroblast [4] = assay: Multiplex assay against human fibroblast; details: 10 µM, compound concentration 10 uM; outline: as §1
HEK-293T [5] = assay: Multiplex assay against HEK293T; details: human, 10 µM, compound concentration 10 uM; outline: as §1;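 as to Population Tubulin-Different-Phenotype (%): share of the cells with healthy nuclei that show this phenotype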
U2OS [6] = assay: Incucyte cell viability with U2OS; details: human, 10 µM, compound concentration 10 uM; also: filed as whole numbers so only -1 and 0 and 1 occur
[7] = 0 h, replicate number 1, timepoint 0 hours
[8] = 6 h, replicate number 1, timepoint 6 hours
[9] = 12 h, replicate number 1, timepoint 12 hours
[10] = 18 h, replicate number 1, timepoint 18 hours
[11] = 24 h, replicate number 1, timepoint 24 hours

Cc1cc(NC(=O)c2cccc(S(F)(F)(F)(F)F)c2)cc(-n2ccn3nc(-c4cccnc4)cc23)c1 [BAY-309]
Growth Rate (HEK-293T [1]; [7]): 1 | Growth Rate (HEK-293T [1]; [8]): 0 | Growth Rate (HEK-293T [1]; [9]): 0 | Growth Rate (HEK-293T [1]; [10]): 0 | Growth Rate (HEK-293T [1]; [11]): 0 | Growth Rate (Fibroblast [2]; [7]): 1 | Growth Rate (Fibroblast [2]; [8]): 0 | Growth Rate (Fibroblast [2]; [9]): 0 | Growth Rate (Fibroblast [2]; [10]): 0 | Growth Rate (Fibroblast [2]; [11]): 0 | Population Apoptotic (%) (U2OS [3]; 12 h, replicate 1): 25% and 23% | Population Fragmented Nuclei (%) (U2OS [3]; 12 h, replicate 1): 4% | Population Healthy Nuclei (%) (U2OS [3]; 12 h, replicate 1): 87% and 78% | Population Hoechst High Intensity Objects (%) (U2OS [3]; 12 h, replicate 1): 0% and 3% | Population Membrane Permeable-Phenotype (%) (U2OS [3]; 12 h, replicate 1): 46% and 55% | Population Mitochondria Different-Phenotype (%) (U2OS [3]; 12 h, replicate 1): 30% and 60% | Population Mitotic Cells (%) (U2OS [3]; 12 h, replicate 1): 75% and 76% | Population Normal (%) (U2OS [3]; 12 h, replicate 1): 99% and 96% | Population Pyknosed Nuclei (%) (U2OS [3]; 12 h, replicate 1): 7% and 16% | Population Tubulin-Different-Phenotype (%) (U2OS [3]; 12 h, replicate 1): 67% | Total Cell Count (U2OS [3]; 12 h, replicate 1): 108 and 233 | Population Apoptotic (%) (U2OS [3]; 12 h, replicate 2): 37% and 56% | Population Fragmented Nuclei (%) (U2OS [3]; 12 h, replicate 2): 8% and 9% | Population Healthy Nuclei (%) (U2OS [3]; 12 h, replicate 2): 82% and 67% | Population Hoechst High Intensity Objects (%) (U2OS [3]; 12 h, replicate 2): 9% and 5% | Population Membrane Permeable-Phenotype (%) (U2OS [3]; 12 h, replicate 2): 53% and 49% | Population Mitotic Cells (%) (U2OS [3]; 12 h, replicate 2): 62% and 43% | Population Normal (%) (U2OS [3]; 12 h, replicate 2): 90% and 94% | Population Pyknosed Nuclei (%) (U2OS [3]; 12 h, replicate 2): 9% and 22% | Population Tubulin-Different-Phenotype (%) (U2OS [3]; 12 h, replicate 2): 61% and 100% | Total Cell Count (U2OS [3]; 12 h, replicate 2): 185 | Population Apoptotic (%) (U2OS [3]; 24 h, replicate 1): 50% and 61% | Population Fragmented Nuclei (%) (U2OS [3]; 24 h, replicate 1): 8% and 6% | Population Healthy Nuclei (%) (U2OS [3]; 24 h, replicate 1): 85% and 70% | Population Hoechst High Intensity Objects (%) (U2OS [3]; 24 h, replicate 1): 5% and 3% | Population Membrane Permeable-Phenotype (%) (U2OS [3]; 24 h, replicate 1): 42% and 56% | Population Mitotic Cells (%) (U2OS [3]; 24 h, replicate 1): 50% and 38% | Population Normal (%) (U2OS [3]; 24 h, replicate 1): 95% and 96% | Population Tubulin-Different-Phenotype (%) (U2OS [3]; 24 h, replicate 1): 53% | Total Cell Count (U2OS [3]; 24 h, replicate 1): 140 and 230 | Population Apoptotic (%) (U2OS [3]; 24 h, replicate 2): 95% and 37% | Population Fragmented Nuclei (%) (U2OS [3]; 24 h, replicate 2): 15% and 7% | Population Healthy Nuclei (%) (U2OS [3]; 24 h, replicate 2): 60% and 84% | Population Hoechst High Intensity Objects (%) (U2OS [3]; 24 h, replicate 2): 9% and 6% | Population Membrane Permeable-Phenotype (%) (U2OS [3]; 24 h, replicate 2): 74% and 40% | Population Mitochondria Different-Phenotype (%) (U2OS [3]; 24 h, replicate 2): 83% and 30% | Population Normal (%) (U2OS [3]; 24 h, replicate 2): 90% and 93% | Population Tubulin-Different-Phenotype (%) (U2OS [3]; 24 h, replicate 2): 100% and 40% | Total Cell Count (U2OS [3]; 24 h, replicate 2): 108 and 215 | Population Apoptotic (%) (Fibroblast [4]; 12 h, replicate 1): 72% and 60% | Population Fragmented Nuclei (%) (Fibroblast [4]; 12 h, replicate 1): 29% and 25% | Population Healthy Nuclei (%) (Fibroblast [4]; 12 h, replicate 1): 45% and 52% | Population Hoechst High Intensity Objects (%) (Fibroblast [4]; 12 h, replicate 1): 11% and 13% | Population Mitochondria Different-Phenotype (%) (Fibroblast [4]; 12 h, replicate 1): 16% and 14% | Population Mitotic Cells (%) (Fibroblast [4]; 12 h, replicate 1): 27% and 39% | Population Normal (%) (Fibroblast [4]; 12 h, replicate 1): 88% and 86% | Population Pyknosed Nuclei (%) (Fibroblast [4]; 12 h, replicate 1): 25% and 22% | Total Cell Count (Fibroblast [4]; 12 h, replicate 1): 260 and 213 | Population Apoptotic (%) (Fibroblast [4]; 12 h, replicate 2): 54% and 62% | Population Fragmented Nuclei (%) (Fibroblast [4]; 12 h, replicate 2): 66% and 44% | Population Healthy Nuclei (%) (Fibroblast [4]; 12 h, replicate 2): 20% and 40% | Population Hoechst High Intensity Objects (%) (Fibroblast [4]; 12 h, replicate 2): 29% and 31% | Population Membrane Permeable-Phenotype (%) (Fibroblast [4]; 12 h, replicate 2): 16% and 20% | Population Mitochondria Different-Phenotype (%) (Fibroblast [4]; 12 h, replicate 2): 33% and 35% | Population Mitotic Cells (%) (Fibroblast [4]; 12 h, replicate 2): 45% and 37% | Population Normal (%) (Fibroblast [4]; 12 h, replicate 2): 70% and 68% | Population Pyknosed Nuclei (%) (Fibroblast [4]; 12 h, replicate 2): 12% and 16% | Population Tubulin-Different-Phenotype (%) (Fibroblast [4]; 12 h, replicate 2): 50% and 80% | Total Cell Count (Fibroblast [4]; 12 h, replicate 2): 122 and 73 | Population Apoptotic (%) (Fibroblast [4]; 24 h, replicate 1): 80% and 62% | Population Fragmented Nuclei (%) (Fibroblast [4]; 24 h, replicate 1): 24% and 21% | Population Healthy Nuclei (%) (Fibroblast [4]; 24 h, replicate 1): 47% and 56% | Population Hoechst High Intensity Objects (%) (Fibroblast [4]; 24 h, replicate 1): 16% and 15% | Population Mitotic Cells (%) (Fibroblast [4]; 24 h, replicate 1): 19% and 37% | Population Normal (%) (Fibroblast [4]; 24 h, replicate 1): 83% and 84% | Population Pyknosed Nuclei (%) (Fibroblast [4]; 24 h, replicate 1): 28% and 21% | Population Tubulin-Different-Phenotype (%) (Fibroblast [4]; 24 h, replicate 1): 83% and 28% | Total Cell Count (Fibroblast [4]; 24 h, replicate 1): 241 and 216 | Population Apoptotic (%) (Fibroblast [4]; 24 h, replicate 2): 60% and 90% | Population Fragmented Nuclei (%) (Fibroblast [4]; 24 h, replicate 2): 66% and 57% | Population Healthy Nuclei (%) (Fibroblast [4]; 24 h, replicate 2): 20% and 26% | Population Hoechst High Intensity Objects (%) (Fibroblast [4]; 24 h, replicate 2): 36% and 25% | Population Membrane Permeable-Phenotype (%) (Fibroblast [4]; 24 h, replicate 2): 11% and 0% | Population Mitochondria Different-Phenotype (%) (Fibroblast [4]; 24 h, replicate 2): 29% and 22% | Population Normal (%) (Fibroblast [4]; 24 h, replicate 2): 63% and 75% | Population Pyknosed Nuclei (%) (Fibroblast [4]; 24 h, replicate 2): 12% and 15% | Population Tubulin-Different-Phenotype (%) (Fibroblast [4]; 24 h, replicate 2): 41% | Total Cell Count (Fibroblast [4]; 24 h, replicate 2): 128 and 92 | Population Fragmented Nuclei (%) (HEK-293T [5]; 12 h, replicate 1): 16% and 13% | Population Healthy Nuclei (%) (HEK-293T [5]; 12 h, replicate 1): 34% and 63% | Population Hoechst High Intensity Objects (%) (HEK-293T [5]; 12 h, replicate 1): 16% and 9% | Population Membrane Permeable-Phenotype (%) (HEK-293T [5]; 12 h, replicate 1): 25% and 14% | Population Mitochondria Different-Phenotype (%) (HEK-293T [5]; 12 h, replicate 1): 32% and 12% | Population Mitotic Cells (%) (HEK-293T [5]; 12 h, replicate 1): 34% and 83% | Population Normal (%) (HEK-293T [5]; 12 h, replicate 1): 83% and 90% | Population Pyknosed Nuclei (%) (HEK-293T [5]; 12 h, replicate 1): 48% and 23% | Population Tubulin-Different-Phenotype (%) (HEK-293T [5]; 12 h, replicate 1): 86% and 41% | Total Cell Count (HEK-293T [5]; 12 h, replicate 1): 619 and 653 | Population Fragmented Nuclei (%) (HEK-293T [5]; 12 h, replicate 2): 3% and 2% | Population Healthy Nuclei (%) (HEK-293T [5]; 12 h, replicate 2): 87% and 72% | Population Hoechst High Intensity Objects (%) (HEK-293T [5]; 12 h, replicate 2): 2% and 4% | Population Membrane Permeable-Phenotype (%) (HEK-293T [5]; 12 h, replicate 2): 16% and 17% | Population Mitotic Cells (%) (HEK-293T [5]; 12 h, replicate 2): 92% and 54% | Population Normal (%) (HEK-293T [5]; 12 h, replicate 2): 97% and 95% | Population Tubulin-Different-Phenotype (%) (HEK-293T [5]; 12 h, replicate 2): 59% and 98% | Total Cell Count (HEK-293T [5]; 12 h, replicate 2): 1524 and 975 | Population Fragmented Nuclei (%) (HEK-293T [5]; 24 h, replicate 1): 19% and 9% | Population Healthy Nuclei (%) (HEK-293T [5]; 24 h, replicate 1): 29% and 77% | Population Hoechst High Intensity Objects (%) (HEK-293T [5]; 24 h, replicate 1): 16% and 7% | Population Membrane Permeable-Phenotype (%) (HEK-293T [5]; 24 h, replicate 1): 10% and 21% | Population Normal (%) (HEK-293T [5]; 24 h, replicate 1): 83% and 92% | Population Tubulin-Different-Phenotype (%) (HEK-293T [5]; 24 h, replicate 1): 85% and 66% | Total Cell Count (HEK-293T [5]; 24 h, replicate 1): 590 and 755 | Population Healthy Nuclei (%) (HEK-293T [5]; 24 h, replicate 2): 79% and 66% | Population Hoechst High Intensity Objects (%) (HEK-293T [5]; 24 h, replicate 2): 3% and 6% | Population Mitotic Cells (%) (HEK-293T [5]; 24 h, replicate 2): 94% and 45% | Population Normal (%) (HEK-293T [5]; 24 h, replicate 2): 96% and 93% | Population Tubulin-Different-Phenotype (%) (HEK-293T [5]; 24 h, replicate 2): 67% and 98% | Total Cell Count (HEK-293T [5]; 24 h, replicate 2): 2348 and 996 | Growth Rate (U2OS [6]; 0 h, replicate number 2, timepoint 0 hours): 0 | Growth Rate (U2OS [6]; [8]): 0 | Growth Rate (U2OS [6]; [9]): 0 | Growth Rate (U2OS [6]; [10]): 0 | Growth Rate (U2OS [6]; [11]): 0
